The test system of one data set is Leishmania donovani. Put plainly: Antileishmanial activity against Leishmania donovani LV82 promastigotes expressing red fluorescent protein after 72 hrs by flow cytometric analysis. The format is functional, organism-based. The following applies: LV82, 72 h.
For the next data set, the system named is Leishmania amazonensis. Kind of data set: Antileishmanial activity against transgenic Leishmania amazonensis amastigotes infected in CD-1 mouse peritoneal macrophages assessed as beta-lactamase activity after 72 hrs by nitrocefin dye-based spectrophotometric analysis. The format is functional, organism-based. In short, it runs like this:
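Beta-lactamase-expressing promastigotes grown in RPMI 1640 GlutaMAX with HEPES, adenosine, folate, RPMI vitamins, 10% heat-inactivated FBS (pH 6.9); added 5:1 to CD-1 mouse peritoneal macrophages (1 × 10⁵ cells/well) for 24 h at 34 °C, washed twice with HBSS, then exposed to test concentrations for 72 h at 34 °C.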

Data set [1] is described as follows: Selectivity index, ratio of IC50 for human HT-29 cells to IC50 for Leishmania amazonensis amastigotes. The format is toxicity, cell-based. The following applies: HT-29 cells versus Leishmania amazonensis amastigotes, read-out: Ratio IC50. In short, it runs like this:
(§1)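 Selectivity index calculated as HT-29 cytotoxicity IC50 divided by antileishmanial IC50.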

A further data set has as its system HT-29. Kind of data set: Cytotoxicity against human HT-29 cells after 72 hrs by SRB assay. It is filed as cell-based. The following applies: HT-29, 72 h. In short, it runs like this:
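HT-29 cells, 9500 per well, exposed to a range of concentrations in triplicate for 72 h; 10% DMSO in water as carrier/negative control, paclitaxel positive control.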

The nature of data set [2]: Selectivity index, ratio of IC50 for human HT-29 cells to IC50 for Leishmania donovani LV82 promastigotes expressing red fluorescent protein. The format is toxicity, cell-based. The following applies: read-out: Ratio IC50. Put shortly: as §1

Where only a bound is given, the exact number is not on record here.

For the compound `CC(C)c1cc(C=O)c([C@@]2(C)CCCC(C)(C)[C@@H]2C=O)cc1O`, the IC50 with Leishmania donovani and in the data set on Leishmania amazonensis was over 10 µg/mL throughout.

In the case of `CC(C)C1=C(O)C(=O)C2=C(C1=O)[C@@H](O)C[C@H]1C(C)(C)CCC[C@]21C`, the IC50 in the data set on Leishmania donovani and with Leishmania amazonensis was over 10 µg/mL in each case.

Take `Cc1ccc2c3c1CCCC(C)(C)[C@@]3(O)C(=O)C(C(C)C)=C2`: the IC50 in the data set on Leishmania donovani and in the data set on Leishmania amazonensis was over 10 µg/mL each time.

For the compound `Cc1ccc2cc(C(C)C)c(O)c3c2c1CCCC(C)(C)O3`, the IC50 in the data set with Leishmania donovani and in the data set on Leishmania amazonensis was over 10 µg/mL in each case.

For `CC(C)c1cc2c(cc1O)[C@@]1(C)CCCC(C)(C)[C@@H]1[C@@H](O)C2=O`, the IC50 was found to be 24.6 µM in the data set with Leishmania donovani, 36 µM in the data set with HT-29 and 17.1 µM in the data set with Leishmania amazonensis. Moreover, the selectivity ratio in data set [1] was 2.1; in data set [2], 1.5.

Turning to `COCC(=O)[C@H]1C(C)(C)CCC[C@]1(C)C1=C(O)C(=O)C(C(C)C)=CC1=O`, the IC50 with Leishmania donovani came out at 6.9 µM; in the data set on HT-29, 4.4 µM; with Leishmania amazonensis it was 1.4 µM. Moreover, the selectivity ratio in data set [1] stood at 3.2; in data set [2], 0.6.

For `CC(C)c1cc2c(cc1O)[C@@]1(C)CCCC(C)(C)C1=C(O)C2=O`, the IC50 with Leishmania donovani and in the data set on Leishmania amazonensis was over 10 µg/mL each time.

Regarding `CO[C@@H]1C[C@H]2C(C)(C)CCC[C@]2(C)C2=C1C(=O)C(C(C)C)=C(O)C2=O`, the IC50 in the data set with Leishmania donovani and with Leishmania amazonensis was over 10 µg/mL in each case.

For the compound `Cc1ccc2c3c1CCCC(C)(C)C3C(=O)C(C(C)C)=C2` (racemic), the IC50 in the data set with Leishmania donovani and in the data set on Leishmania amazonensis was over 10 µg/mL each time.

Regarding `CC(C)c1cc2c(c(O)c1O)[C@@]1(C)CCCC(C)(C)C1=C(O)C2=O` [14-DEOXYCOLEON U], the IC50 in the data set with Leishmania donovani is over 60 µM; in the data set on HT-29, 13.3 µM; in the data set on Leishmania amazonensis, 13 µM. The selectivity ratio in data set [1] was 1; in data set [2], under 0.27.

As for `C[C@@H]1[C@H](O)[C@@H](C)/C=C/C=C/C=C/C=C/C=C/C=C/C=C/[C@H](O[C@@H]2O[C@H](C)[C@@H](O)[C@H](N)[C@@H]2O)C[C@@H]2O[C@](O)(C[C@@H](O)C[C@@H](O)[C@H](O)CC[C@@H](O)C[C@@H](O)CC(=O)O[C@H]1C)C[C@H](O)[C@H]2C(=O)O` [AMPHOTERICIN B], the IC50 with Leishmania amazonensis came out at 0.086 µM.

In the case of `CC(C)c1cc2c(cc1O)[C@@]1(C)CCCC(C)(C)[C@@H]1CC2` [FERRUGINOL], the IC50 was 45.7 µM with Leishmania donovani, 39.4 µM in the data set on HT-29 and 15.4 µM in the data set with Leishmania amazonensis. Besides, the selectivity ratio came to 2.5 in data set [1] and 0.9 in data set [2].

On to `CC(C)C1=C(O)C(=O)C2=C(C1=O)[C@H](O)C[C@H]1C(C)(C)CCC[C@]21C` [HORMINONE], for which the IC50 in the data set on Leishmania donovani and in the data set on Leishmania amazonensis was over 10 µg/mL each time.

`CC(C)C1=C(O)C(=O)C2=C(CC[C@H]3C(C)(C)CCC[C@]23C)C1=O` [ROYLEANONE]: the 50% inhibitory concentration (IC50) in the data set on Leishmania donovani and in the data set with Leishmania amazonensis was over 10 µg/mL in each case.

In the case of `CC(C)c1cc2c(cc1O)[C@@]1(C)CCCC(C)(C)[C@@H]1CC2=O` [SUGIOL], the IC50 in the data set on Leishmania donovani and in the data set with Leishmania amazonensis was over 10 µg/mL each time.

`CC(C)C1=CC2=CC(=O)[C@H]3C(C)(C)CCC[C@]3(C)C2=C(O)C1=O` [TAXODIONE]: the IC50 was found to be 1.6 µM in the data set on Leishmania donovani, 2.5 µM with HT-29 and 14.3 µM with Leishmania amazonensis. Besides, the results for the selectivity ratio in data set [1] and in data set [2] were 0.2 and 1.6, respectively.

Source of the values: ChEMBL document CHEMBL3813634, “Antileishmanial and Cytotoxic Activity of Some Highly Oxidized Abietane Diterpenoids from the Bald Cypress, Taxodium distichum” (J Nat Prod, 2016).
